Reference: PubChem BioAssay
Activity calls are given as the source filed them.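 The calls were made as follows, unless noted: active = GFP response above 150% of the DMSO level; inconclusive = fewer than 70 events counted for a yeast strain; inactive = the rest.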

What was measured:
[1] = hit retest on RPL19A-GFP reporter strain – cell-based, S. cerevisiae, flow cytometry, cherry picks, mother/daughter gates, confirmation (AID 2270;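 active = GFP response below 50% of the DMSO control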); conditions: 3 h, at 10 µM, stronger effect = lower value, 100 = same GFP as DMSO wells
[2] = yeast TOR pathway reporter LAP4-GFP change – cell-based, cherry picks, flow cytometry, mother/daughter gates, confirmation (AID 2271;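 active = GFP response above 150% of the DMSO control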;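 also: ratio of sample to DMSO plate mean so 100% equals DMSO level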); conditions: S. cerevisiae LAP4-GFP strain, 3 h, at 10 µM, stronger effect = higher value, 100 means same as DMSO control
Procedure, shortened: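 Material: Alexa Fluor 633-labelled Saccharomyces cerevisiae GFP-fusion strain, single-plex | Amount: Yeast cells seeded at OD600 of 0.2 | Buffer or medium: SC growth medium | Schedule: 3 h exposure, 30 °C | Measured by: HT flow cytometry, GFP fluorescence channel | Evaluation: % GFP response vs DMSO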

[3] = TOR pathway reporter MEP2-GFP, retest of hits – S. cerevisiae, flow cytometry GFP, cherry picks, confirmation (AID 2272;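 active = GFP response above 150% of the DMSO control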;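 also: ratio of well signal to plate DMSO mean so 100% equals DMSO level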); conditions: S. cerevisiae MEP2-GFP strain, 3 h, at 10 µM, stronger effect = higher value
[4] = yeast AGP1-GFP fluorescence change, single-dose – cell-based, flow cytometry, S. cerevisiae, cherry picks, confirmation (AID 2273);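 also: median GFP channel fluorescence over the whole cell population gate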; conditions: S. cerevisiae AGP1-GFP strain, 3 h, at 10 µM
[5] = TOR pathway CIT2 reporter hit retest – S. cerevisiae, GFP fusion, cherry picks, mother/daughter gates, confirmation (AID 2274); conditions: S. cerevisiae CIT2-GFP strain, flow cytometry, 3 h, at 10 µM, stronger effect = higher value
[6] = measured here: daughter cell gate
[7] = measured here: mother cell gate
[8] = measured here: daughter cell gate response
[9] = measured here: mother cell gate response

Compound	GFP response vs DMSO [1]	GFP response vs DMSO [1, 6] [%]	GFP response vs DMSO [1, 7] [%]	GFP response relative to DMSO [2]	GFP response relative to DMSO [2, 8] [%]	GFP response relative to DMSO [2, 9] [%]	GFP response vs DMSO [3]	GFP response, % of DMSO [4]	GFP response, % of DMSO [5]	GFP response, % of DMSO [5, 6] [%]	GFP response, % of DMSO [5, 7] [%]
N=c1n(CCN2CCCCC2)c2ccccc2n1CC(=O)c1ccc(Cl)c(Cl)c1	99.5% (inactive)	99	100	101% (inactive)	100	102	100% (inactive)	99.4% (inactive)	96.5% (inactive)	93.2	78.3
O=[N+]([O-])/C=C/c1cn(Cc2ccccc2)c2ccccc12	103% (inactive)	98.1	98.2	134% (inactive)	131	138	102% (inactive)	98.3% (inactive)	96.5% (inactive)	94.8	91.2
CC1(C)CCN2CCC(C)(C)c3c(O)ccc1c32	105% (inactive)	105	107	115% (inactive)	123	115	139% (inactive)	101% (inactive)	121% (inactive)	123	119
COc1ccccc1-c1nnc(NC(=O)c2ccc(S(=O)(=O)N3CCCC3)cc2)o1	102% (inactive)	101	104	96.2% (inactive)	98.7	97.2	102% (inactive)	98% (inactive)	107% (inactive)	105	107
CCOC(=O)c1ccc(NC(=O)c2nc(S(=O)(=O)Cc3ccccc3)ncc2Cl)cc1	99.5% (inactive)	99	98.9	93.8% (inactive)	95.6	95.2	102% (inactive)	101% (inactive)	97.8% (inactive)	94.8	97.7
CC1=NNC(=O)/C1=C\c1cn(-c2ccccc2)nc1-c1cccs1	92.6% (inactive)	88	89.6	288% (active)	122	269	103% (inactive)	120% (inactive)	119% (inactive)	93.8	114
CS(=O)(=O)Nc1cccc(C2=NN(S(C)(=O)=O)C(c3ccc4c(c3)OCO4)C2)c1 (stereo unspecified)	97.2% (inactive)	98.9	98.7	99.2% (inactive)	99.2	98.3	102% (inactive)	99.5% (inactive)	103% (inactive)	103	103
CCS(=O)(=O)Nc1cccc(C2=NN(S(C)(=O)=O)C(c3ccccc3)C2)c1 (stereo unspecified)	100% (inactive)	101	100	110% (inactive)	105	112	120% (inactive)	112% (inactive)	111% (inactive)	112	110
CC(=O)Oc1ccc(N2C(=O)C3C4C=CC(CO)(O4)C3C2=O)cc1 (stereo unspecified)	103% (inactive)	104	97.8	120% (inactive)	120	120	107% (inactive)	101% (inactive)	109% (inactive)	112	104
CCN(CC)c1ccc2cc(-c3nc4ccccc4[nH]3)c(=O)oc2c1	108% (inactive)	106	111	107% (inactive)	99.3	113	185% (active)	108% (inactive)	135% (inactive)	132	136
CS(=O)(=O)N1N=C(c2ccc(Br)cc2)CC1c1ccc2c(c1)OCO2 (stereo unspecified)	102% (inactive)	101	102	105% (inactive)	104	104	114% (inactive)	99.3% (inactive)	109% (inactive)	111	107
Fc1cccc(Cl)c1Cn1ncc2ccccc21	97.6% (inactive)	96.1	96.3	102% (inactive)	99.1	100	99% (inactive)	101% (inactive)	97.3% (inactive)	97.4	96.8
CCCc1cc(N2CCN(c3ccccn3)CC2)n2nc(C)c(-c3ccccc3)c2n1	104% (inactive)	101	104	142% (inactive)	147	140	160% (inactive)	109% (inactive)	153% (active)	154	148
CC(=O)Nc1c(-c2ccc(F)cc2)nc2ccccn12	97.6% (inactive)	99	95.8	106% (inactive)	110	108	116% (inactive)	106% (inactive)	110% (inactive)	114	108
COC(=O)Cc1ccc(OCc2ccc(Cl)nc2)cc1	97.8% (inactive)	97.5	98.6	107% (inactive)	107	106	97.5% (inactive)	101% (inactive)	95% (inactive)	94.6	94.5
CC(C)c1ccc2c(c1)C1(NN=C(c3ccccc3)S1)C(=O)N2 (stereo unspecified)	105% (inactive)	107	104	96.2% (inactive)	95.6	98.3	100% (inactive)	95.7% (inactive)	91.3% (inactive)	96.5	88

Compound	GFP response vs DMSO [1]	GFP response vs DMSO [1, 6] [%]	GFP response vs DMSO [1, 7] [%]	GFP response relative to DMSO [2]	GFP response relative to DMSO [2, 8] [%]	GFP response relative to DMSO [2, 9] [%]	GFP response vs DMSO [3]	GFP response, % of DMSO [4]	GFP response, % of DMSO [5]	GFP response, % of DMSO [5, 6] [%]	GFP response, % of DMSO [5, 7] [%]
N/C(=N\OC(=O)c1cccc(Br)c1)c1ccccc1	97.2% (inactive)	96.4	93.6	137% (inactive)	123	143	105% (inactive)	64.6% (inactive)	140% (inactive)	121	140
CCOC(=O)C1CCCN(c2c(C(=O)c3ccccc3)cnc3ccccc23)C1 (stereo unspecified)	99.3% (inactive)	98.8	102	91.9% (inactive)	90.7	89.7	97.5% (inactive)	101% (inactive)	104% (inactive)	104	101
CCc1nnc(NC(=O)c2nc(S(=O)(=O)Cc3cccc(C)c3)ncc2Cl)s1	93.9% (inactive)	93.1	92.7	105% (inactive)	102	102	104% (inactive)	105% (inactive)	99.3% (inactive)	100	98
CCOc1ccc(N2C(=O)CC(Sc3ncccn3)C2=O)cc1 (stereo unspecified)	98.2% (inactive)	98.4	99.2	97.9% (inactive)	97.6	98.3	100% (inactive)	101% (inactive)	104% (inactive)	105	104
CC(=O)Nc1cccc(/C(C)=N/NC(=O)c2ccccc2Cl)c1	98.2% (inactive)	97.9	98.7	102% (inactive)	102	99.3	100% (inactive)	101% (inactive)	99.7% (inactive)	101	99.7
COc1ccc(C(=O)ON=C2CCN(c3ccc([N+](=O)[O-])cc3)CC2)cc1	97.6% (inactive)	97.5	97.6	117% (inactive)	107	118	97.5% (inactive)	76.1% (inactive)	108% (inactive)	104	108
CCC(C(=O)O)n1nc(-c2ccccc2)c2cc(Cl)ccc21 (stereo unspecified)	98.7% (inactive)	98.4	98.2	98.9% (inactive)	96	99.5	99.3% (inactive)	102% (inactive)	101% (inactive)	99.3	102
COc1cc(C2CC(c3cccnc3)=NN2c2ccc(F)cc2)cc(OC)c1OC (stereo unspecified)	98.2% (inactive)	98.4	95.2	95.3% (inactive)	94.4	95.4	101% (inactive)	102% (inactive)	98.6% (inactive)	97.6	96
N/C(Cc1ccc(Cl)cc1Cl)=N\OC(=O)c1ccccc1	99.2% (inactive)	86.3	89.4	222% (active)	145	213	125% (inactive)	105% (inactive)	181% (active)	117	157
O=[N+]([O-])c1cnc(Sc2ccncn2)s1	102% (inactive)	105	99.2	166% (active)	148	182	141% (inactive)	111% (inactive)	113% (inactive)	124	102
O=C(Oc1ccnc2cc(Cl)ccc12)N1CCCCCC1	99.3% (inactive)	97.3	95	114% (inactive)	111	117	437% (active)	185% (active)	92.6% (inactive)	93.2	89.1
CCc1ccc(C(=O)/C=C/c2ccc([N+](=O)[O-])o2)cc1	104% (inactive)	108	103	146% (inactive)	141	152	180% (active)	99.1% (inactive)	154% (active)	156	148
CN1CCSc2ccc(C(=O)Nc3cccc(F)c3)cc21	95.2% (inactive)	91.8	96.7	120% (inactive)	115	121	99.5% (inactive)	97.8% (inactive)	92.1% (inactive)	89	91
COc1ccc(/C=N/Nc2nnc(C)n2N)cc1OC(C)=O	99.5% (inactive)	100	99	94.2% (inactive)	96.5	92.6	104% (inactive)	102% (inactive)	104% (inactive)	104	103
Cc1nn(Cc2ccc([N+](=O)[O-])cc2)c(=O)n1-c1cccc(Cl)c1	96% (inactive)	96.6	96.6	96.7% (inactive)	97.6	96.1	98.3% (inactive)	95.4% (inactive)	99.7% (inactive)	101	99.7
